High-throughput results: PubChem BioAssay, several laboratories
Calb FLC – affects C. albicans growth with fluconazole; C. albicans CaCi-2 (fluconazole-resistant clinical isolate) + fluconazole, Alamar Blue growth, 48 h; growth inhibition, % (test concentration not listed); 300,000 tested, 0.57% active; AID 1979;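 active = growth inhibition above about 58% in most replicates, limit read from the data, passing the limit was not always enough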;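 note: all wells also contain fluconazole at 8 µg/ml as a sub-toxic cotreatment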
HIF activator – HIF pathway transcriptional activation; activation, % at 7.5 µM (by protocol); 300,000 tested, 0.32% active; U2OS HRE-luciferase reporter, luminescence; normalized: DMSO 0%, desferrioxamine 100%;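 active = mean activation of at least 10% of the iron chelator positive control signal, with at least half of replicates also reaching 10%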
Neddyl block – blocks human cullin neddylation; TR-FRET cullin neddylation, biochemical; P61081+Q13564; 360,000 tested, 0.58% active; AID 651699; inhibition, % at 25 µM; in the data active = inhibition above about 36%
proCasp7 act – counter-screen: procaspase-7 (human) activation; P55210; recombinant procaspase-7, Ac-DEVD-pNA absorbance 405 nm; D23A/D198A/D206A triple mutant, cannot self-cleave; scale: DMSO 0, 5 µM enzyme 100; activation, % at 8.5 µM; 330,000 tested, 0.093% active;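 active = percent activation above the screen-wide mean plus 3 SD, cut at about 25% in these data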
Target sequence (P55210 whole entry D23A/D198A/D206A): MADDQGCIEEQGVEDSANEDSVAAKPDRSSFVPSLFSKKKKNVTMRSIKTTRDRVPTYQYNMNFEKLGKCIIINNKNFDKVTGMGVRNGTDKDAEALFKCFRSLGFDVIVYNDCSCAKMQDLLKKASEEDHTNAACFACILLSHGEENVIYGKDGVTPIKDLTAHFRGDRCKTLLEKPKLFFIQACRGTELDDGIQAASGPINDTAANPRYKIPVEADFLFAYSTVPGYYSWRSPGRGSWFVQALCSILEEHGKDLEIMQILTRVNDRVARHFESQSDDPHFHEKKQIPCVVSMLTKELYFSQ
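System: Procaspase-7 triple mutant (PC-7 D3A); measure: % activation from two-timepoint absorbance difference, scaled to controls; times: 1 h compound preincubation, 2 h substrate cleavage, 25 °C; also added: Ac-DEVD-pNA substrate, 400 µM as added; measured by: Epi-absorbance of released pNA at 405 nm, two timepoints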
FXN GAA850 act – increases GAA850 frataxin promoter reporter activity; HEK293 lucGAA850 FXN promoter luciferase reporter, 24 h; percent of 10 µM SAHA response; activation, % at 6 µM; 360,000 tested, 0.56% active;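 active = activation above the average of all compounds screened plus 3 SD, cutoff fixed separately per campaign, cut at about 7.5% in these data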
procasp3 activ – activates human procaspase-3 | recombinant procaspase-3 D3A, Ac-DEVD-pNA absorbance 405 nm | activation, % at 8.5 µM | 330,000 tested, 0.11% active | AID 463141;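 active = activation above the mean of all tested compounds plus 3 SD, cut at about 21% in these data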
Target sequence (P42574 whole entry D9A/D28A/D175A): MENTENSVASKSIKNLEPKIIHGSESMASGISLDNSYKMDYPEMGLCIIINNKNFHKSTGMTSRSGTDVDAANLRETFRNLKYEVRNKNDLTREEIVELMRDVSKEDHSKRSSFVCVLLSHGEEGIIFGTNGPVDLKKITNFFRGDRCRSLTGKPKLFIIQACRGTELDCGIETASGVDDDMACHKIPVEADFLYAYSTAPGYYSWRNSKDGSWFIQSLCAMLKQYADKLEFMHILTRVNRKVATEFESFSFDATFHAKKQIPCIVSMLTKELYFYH
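Test system: Procaspase-3 D3A mutant; medium: Zinc-free HEPES/NaCl buffer with 0.01% Triton X-100 at pH 7.4; reagent: DEVD-pNA substrate; doses: one concentration, 8.5 µM nominal, 0.8% DMSO; times: 1 h preincubation plus 2 h reaction at 25 °C; signal: Epi-absorbance at 405 nm of released p-nitroaniline, 0 and 120 min; replicates: singlicate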
Neddyl inh conf – cullin neddylation inhibition, confirmation; shares compounds with Neddyl block; AID 652217; calls only at 25 µM; TR-FRET cullin neddylation biochemical assay; 1,800 tested, 13% active; in the data active = inhibition above about 40%;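 note: neddylation substrate is the cullin 1 ring ligase complex with SKP2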
A number is an active result. An excerpt weighted towards active compounds, which were near 1.9% of everything screened.

Screening CCCC(=O)Nc1ccc2oc(-c3ccncc3)nc2c1 returned Calb FLC inactive, HIF activator inactive, Neddyl block inactive, proCasp7 act inactive, FXN GAA850 act inactive and procasp3 activ inactive.
`COc1ccccc1-c1cnc(C(O)c2ccc(Cl)c(Cl)c2)[nH]1` (stereo not drawn) gave Neddyl block inactive and FXN GAA850 act inactive.
`COc1ccc(-c2ccc(C(=O)Nc3cccc(C(F)(F)F)c3)c3occc23)c(C)c1` gave Neddyl block inactive and FXN GAA850 act inactive.
`COc1ccc(/C=N/NC(=O)c2cc3cc(OC)c(OC)cc3[nH]2)cc1` gave Calb FLC inactive, HIF activator inactive, Neddyl block 46, proCasp7 act inactive, FXN GAA850 act inactive, procasp3 activ inactive and Neddyl inh conf inactive.
Cc1ccc(SC/C(O)=C(\C#N)c2nc3ccccc3s2)cc1 was read as Calb FLC 88.1, HIF activator inactive, Neddyl block inactive, proCasp7 act inactive, FXN GAA850 act inactive and procasp3 activ inactive.
For COc1ccc(-c2cc(C(=O)Nc3ccccc3SC)no2)cc1OC the results were Calb FLC inactive, HIF activator inactive, Neddyl block 42, proCasp7 act inactive, FXN GAA850 act inactive, procasp3 activ inactive and Neddyl inh conf inactive.
Screening CNc1ccc(-c2cccc(C(=O)N3CCOCC3)c2)cn1 returned Neddyl block inactive and FXN GAA850 act inactive.
`O=c1c[n+]([O-])c2ccccc2n1OCc1ccccn1` gave Calb FLC inactive, HIF activator inactive, Neddyl block 37, proCasp7 act inactive, FXN GAA850 act inactive, procasp3 activ inactive and Neddyl inh conf inactive.
CC(C)NC(=O)C1(C)CCN1C(=O)C(c1ccccc1)c1ccccc1 (stereo not drawn) was read as Neddyl block inactive and FXN GAA850 act inactive.
CC(=O)OCCn1c([N+](=O)[O-])cnc1C=[N+]([O-])C1CCCCC1 was read as Neddyl block inactive and FXN GAA850 act inactive.
For Cc1nc(C(F)(F)F)ccc1C(=O)N1CCC(C)(C(=O)NS(=O)(=O)C2CC2)C1 (stereo not drawn) the results were Neddyl block inactive and FXN GAA850 act inactive.
`Cc1ccc(-n2c3nc(=O)n(C)c(=O)c-3cc3ccccc32)cc1` gave Calb FLC inactive, HIF activator inactive, Neddyl block 61.1, proCasp7 act inactive, FXN GAA850 act inactive, procasp3 activ inactive and Neddyl inh conf inactive.
`CSc1ccc(/C=N/NC(=O)c2ccc(-n3cnnn3)cc2)cc1` gave Neddyl block 48.8, proCasp7 act inactive, FXN GAA850 act inactive, procasp3 activ inactive and Neddyl inh conf inactive.
For O=C(NCCO)c1ccc2c3n(nc2c1)-c1ccccc1CO3 the results were Calb FLC inactive, HIF activator inactive, Neddyl block 35, proCasp7 act inactive, FXN GAA850 act inactive, procasp3 activ inactive and Neddyl inh conf inactive.
For C[C@@H]1CN([C@H](C)CO)C(=O)c2c(c3ccccc3n2C)-c2ccccc2CO[C@@H]1CN(C)C(=O)Nc1ccc2c(c1)OCO2 the results were Neddyl block inactive and FXN GAA850 act inactive.
Cc1cc(N/C(=N/S(=O)(=O)c2cc(F)ccc2F)c2ccccc2)n(-c2ccccc2)n1 was read as Calb FLC inactive, HIF activator inactive, proCasp7 act inactive, FXN GAA850 act inactive and procasp3 activ inactive.
`CCOC(=O)/C=c1\s/c(=C\c2ccc3c(c2)OCCO3)c(=O)n1CC(=O)NCC1CCCO1` (stereo not drawn) gave Calb FLC inactive, HIF activator inactive, Neddyl block 42.8, proCasp7 act inactive, FXN GAA850 act inactive, procasp3 activ inactive and Neddyl inh conf inactive.
For C[C@H](NC(=O)c1ncn2c1C(=O)NC[C@H]2C)C(=O)OC(C)(C)C the results were Neddyl block inactive and FXN GAA850 act inactive.
`C=CCOc1c(CNc2cccc(C(=O)O)c2)cccc1OCC` gave Calb FLC inactive, HIF activator inactive, Neddyl block 47.4, proCasp7 act inactive, FXN GAA850 act inactive, procasp3 activ inactive and Neddyl inh conf inactive.
CC(C)(C)Nc1ncnc2sc(-c3ccccc3)cc12 was read as Calb FLC inactive, HIF activator inactive, Neddyl block inactive, proCasp7 act inactive, FXN GAA850 act inactive and procasp3 activ inactive.
For CCCCN(C)C(=O)c1cc2cc3ccc(OC)cc3nc2o1 the results were Calb FLC inactive, HIF activator inactive, Neddyl block 58, proCasp7 act inactive, FXN GAA850 act inactive, procasp3 activ inactive and Neddyl inh conf active.
Screening COc1ccc2cc(C(=O)N/N=C/c3cc(OC)c(OC)c(OC)c3)[nH]c2c1 returned HIF activator inactive, Neddyl block 43, proCasp7 act inactive, FXN GAA850 act inactive, procasp3 activ inactive and Neddyl inh conf active.
CCCS(=O)(=O)NC(=O)C1(C)CCN(C(=O)c2cncc(Br)c2)C1 (stereo not drawn) was read as Neddyl block inactive and FXN GAA850 act inactive.
`CCOc1ccc(NS(=O)(=O)c2ccc(C(=O)N(C)CC(=O)Nc3ccccc3Br)cc2)cc1` gave Neddyl block inactive and FXN GAA850 act inactive.
For Cc1ccc(CN2CC(=O)N3[C@H]4c5cc(C)ccc5OC[C@@H]4[C@H](c4ccccc4)[C@]3(C)C2=O)cc1 the results were Neddyl block inactive, proCasp7 act inactive, FXN GAA850 act inactive and procasp3 activ inactive.
For CCCCC(=O)N(C)c1c(C)nc2ccc(C(=O)NCc3ccccc3OC)cn12 the results were Neddyl block inactive and FXN GAA850 act inactive.
O=C(Nc1ccon1)c1cc2c(s1)CCCC2 was read as Calb FLC inactive, HIF activator inactive, Neddyl block inactive, proCasp7 act inactive, FXN GAA850 act inactive and procasp3 activ inactive.
`CCn1c(SCC(=O)Nc2nccs2)nnc1-c1ccccn1` gave Calb FLC inactive, HIF activator inactive, Neddyl block inactive, proCasp7 act inactive, FXN GAA850 act inactive and procasp3 activ inactive.
`CCNC(=O)C1(C)CCN(C(=O)c2cccnc2SC)C1` (stereo not drawn) gave Neddyl block inactive and FXN GAA850 act inactive.
